Measured values as given in ChEMBL document CHEMBL4020760, “Discovery of a Small Molecule Probe That Post-Translationally Stabilizes the Survival Motor Neuron Protein for the Treatment of Spinal Muscular Atrophy” (J Med Chem, 2017).
Converted amounts (≈) assume the structure as drawn. Blank lines part the entries; values can stand above or below the molecule they belong to. The source made the active and inactive calls. The calls are words filed in the database; no cut-off is given here. Peptide text beside a SMILES is read from it. * marks the point of attachment. Cbz = O=C(OCc1ccccc1)*

What was measured:
[1] = biological target: Survival motor neuron protein (Homo sapiens) (UniProt Q16637); assay: Stabilization of human SMN protein expressed in HEK293 cells expressing SMN2 promoter after 24 hrs by luciferase reporter gene assay relative to control; type: cell-based
How it was run: (§1)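 SMN2-luc reporter cells seeded at 25,000/well overnight, then treated 24 h with six doses (3-fold serial dilutions, top final 10 or 30 μM), 0.1% DMSO. Firefly and Renilla luciferase read by dual-luciferase assay, normalized to DMSO as percent; EC50 and maximal activation from curves. Mean ± SEM, ≥3 trials.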

[2] = tested on: Plasma; assay: Half life in mouse plasma after 60 mins; type: ADME, cell-free; settings: 1 h
[3] = tested on: Liver; assay: (§2) Half life in mouse liver microsomes; type: ADME, microsome; settings: microsomes
How it was run: (§3)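 Compound stability in mouse and human liver microsomes, expressed as half-life in min.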

[4] = tested on: HEK293; assay: Effect on cycloheximide-induced reduction in basal level of polyubiquitinated protein level in HEK293 cells at 1 uM pretreated for 2 hrs followed by cycloheximide addition measured after 6 hrs by SDS-PAGE analysis; type: functional, cell-based; settings: Homo sapiens
How it was run: (§4)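 HEK293 cells pretreated 2 h with test compound or MG-132 (1 and 10 μM), then DMSO or cycloheximide (10 μM) added and incubated a further 6 h; final DMSO 0.2%. Lysates run on 4–15% gradient SDS-PAGE; anti-ubiquitin blot for polyubiquitinated proteins, tubulin as loading control.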

[5] = species: Homo sapiens; assay: Inhibition of proteasome in HEK293 cells assessed as increase in polyubiquitinated protein level at 1 and 10 uM incubated for 2 hrs by SDS-PAGE analysis; type: cell-based; how it was run: as §4
[6] = species: Homo sapiens; assay: Inhibition of proteasome in HEK293 cells assessed as stabilization of SMN protein by measuring increase in SMN protein half life at 10 uM by pulse-chase experiment; type: cell-based
[7] = biological target: Survival motor neuron protein (Homo sapiens) (UniProt Q16637); assay: Stabilization of SMN protein in HEK293 cells assessed as increase in SMN protein half life at 10 uM by pulse-chase experiment; type: cell-based
[8] = biological target: Survival motor neuron protein (Homo sapiens) (UniProt Q16637); assay: Stabilization of human luc fused SMN protein expressed in HEK293 cells at 10 uM after 24 hrs in presence of 10 uM cycloheximide by luciferase reporter gene assay; type: cell-based
How it was run: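 SMN2-luciferase reporter cells were maintained in high-glucose DMEM with 10% FBS, Pen/Strep and hygromycin at 37 °C. They were treated at the same time with cycloheximide (10 μM), to block protein synthesis, and with compound or DMSO. Cells were lysed at set time points, and SMN2-luc (firefly) and Renilla-luc activities were read by dual-luciferase assay.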

[9] = tested on: Renilla; assay: Effect on renilla recombinant luciferase protein expressed in HEK293 cells at 10 uM after 24 hrs in presence of 10 uM cycloheximide by renilla luciferase reporter gene assay; type: cell-based
How it was run: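 SMN2-luc reporter cells given cycloheximide (10 μM) together with compound (10 μM) or DMSO. Lysed at set time points; SMN-luc and Renilla-luc activities measured.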

[10] = Stabilization of human […] expressed in HEK293 cells expressing SMN2 promoter after 24 hrs by luciferase reporter gene assay; type: cell-based; settings: HEK293, 24 h; how it was run: as §1
[11] = tested on: HEK293; assay: Stabilization of human […] expressed in HEK293 cells expressing SMN2 promoter after 24 hrs by luciferase reporter gene assay relative to control; type: cell-based; settings: in the assay text read “SMN protein” for “SMN mRNA”; how it was run: as §1
[12] = Aqueous solubility of the compound at pH 7.4; type: physicochemical; settings: aqueous solution
How it was run: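 Kinetic solubility measured in aqueous medium at pH 7.4.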

[13] = biological target: Survival motor neuron protein (Homo sapiens) (UniProt Q16637); assay: Stabilization of SMN protein in 3813T fibroblasts derived from human SMA patient assessed as increase in SMN protein level after 48 hrs by SDS-PAGE and immunoblot
How it was run: (§5)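 hTERT-immortalized SMA patient 3813T fibroblasts seeded at 6000/well, next day dosed for 48 h at indicated concentrations, 0.1% DMSO. Lysed in boiling buffer (150 mM NaCl, 10 mM Tris pH 8.0, 2% SDS), run on 10% SDS-PAGE, SMN immunoblotted, normalized to tubulin or actin as fold over DMSO; one-way ANOVA with Dunnett.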

[14] = biological target: Survival motor neuron protein (Homo sapiens) (UniProt Q16637); assay: Stabilization of SMN protein in 3813T fibroblasts derived from human SMA patient assessed as increase in SMN protein level at 2 uM after 48 hrs by SDS-PAGE and immunoblot; how it was run: as §5
[15] = tested on: Plasma; assay: Cmax in mouse plasma at 20 mg/kg, ip after 30 mins; type: ADME, organism-based; parameters: dose 20 mg/kg, route intraperitoneal; settings: in vivo, 0.5 h, BLD = below limit of detection
[16] = tested on: Brain; assay: Cmax in mouse brain at 20 mg/kg, ip after 30 mins; type: ADME, organism-based; parameters: dose 20 mg/kg, route intraperitoneal; settings: in vivo, 0.5 h, BLD = below limit of detection
[17] = Cmax in mouse plasma at 20 mg/kg, ip; type: ADME, organism-based; parameters: dose 20 mg/kg, route intraperitoneal; settings: plasma
[18] = Cmax in mouse brain at 20 mg/kg, ip; type: ADME, organism-based; parameters: dose 20 mg/kg, route intraperitoneal
[19] = tested on: Liver; assay: Half life in human liver microsomes; type: ADME, microsome; how it was run: as §3
[20] = biological target: Survival motor neuron protein (Homo sapiens) (UniProt Q16637); assay: Stabilization of SMN protein in 3813T fibroblasts derived from human SMA patient assessed as increase in SMN protein level after 48 hrs by SDS-PAGE and immunoblot
[21] = biological target: Survival motor neuron protein (Homo sapiens) (UniProt Q16637); assay: Stabilization of SMN protein in 3813T fibroblasts derived from human SMA patient assessed as increase in SMN protein level at 2 uM after 48 hrs by SDS-PAGE and immunoblot
[22] = as §2; type: ADME, microsome; settings: liver microsomes; how it was run: as §3
[23] = tested on: HEK293; assay: Effect on human luciferase-tagged SMN mRNA expressed in HEK293 cells assessed as SMN exon 7 included transcript at 10 uM after 24 hrs by qRT-PCR relative to GAPDH mRNA expression; type: cell-based
How it was run: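 SMN2-luciferase reporter cells treated with compound; total RNA isolated with Trizol, DNase I treated and reverse transcribed. SYBR Green qPCR for SMN exon 7-included and full-length transcripts, with GAPDH as reference.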

[24] = tested on: HEK293; assay: Inhibition of autophagy in HEK293 cells assessed as increase in p62 level at 10 uM after 8 hrs by immunoblot analysis; settings: Homo sapiens
[25] = tested on: HEK293; assay: Inhibition of autophagy in HEK293 cells assessed as increase in LC3-2 level at 10 uM after 8 hrs by immunoblot analysis; settings: Homo sapiens

Sequence of Survival motor neuron protein (Homo sapiens) (Q16637 whole entry, the tested form may be a part): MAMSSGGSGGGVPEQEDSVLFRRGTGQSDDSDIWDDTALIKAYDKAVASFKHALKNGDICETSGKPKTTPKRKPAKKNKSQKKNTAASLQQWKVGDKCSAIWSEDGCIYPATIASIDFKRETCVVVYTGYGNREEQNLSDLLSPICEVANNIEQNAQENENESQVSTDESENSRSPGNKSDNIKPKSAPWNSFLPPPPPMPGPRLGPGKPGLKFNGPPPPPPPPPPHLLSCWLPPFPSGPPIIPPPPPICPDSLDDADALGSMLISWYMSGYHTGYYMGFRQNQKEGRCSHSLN

SMILES: CC(C)c1cc(NC(=O)Nc2ccc(F)c(Cl)c2)no1
Activity [1]: inactive

SMILES: O=C(Nc1ccc(F)c(Cl)c1)c1cc(-c2ccccc2)on1
Activity [1]: inactive

SMILES: O=C(Nc1ccc(F)c(Cl)c1)c1cc(C2CCCC2)on1
Activity [1]: inactive

SMILES: CC(C)c1cc(C(=O)Nc2cccc(Cl)c2)no1
Activity [1]: 160%

t1/2 [2]: 76 min | t1/2 [3]: < 5 min
SMILES: Cc1c(C(=O)Nc2ccc(F)c(Cl)c2)noc1C(C)C
Activity [1]: 182%

SMILES: Cc1ccccc1NC(=O)c1cc(C(C)C)on1
Activity [1]: 125%

t1/2 [2]: 183 min
SMILES: CC(C)c1cc(NC(=O)c2ccc(F)c(Cl)c2)no1
Activity [1]: 188%

SMILES: CC(C)C[C@@H](C=O)NC(=O)[C@H](CC(C)C)NC(=O)[C@H](CC(C)C)NC(=O)OCc1ccccc1 (Cbz-Leu-Leu-Leu-aldehyde)
Activity [4]: Active | inhibition [5]: Active | inhibition [6]: Active

SMILES: CC(C)c1cc(C(=O)Nc2ccccc2Cl)no1
Activity [1]: 114%

SMILES: COc1ccccc1NC(=O)c1cc(C(C)C)on1
Activity [1]: 80%

SMILES: CC(C)c1cc(CNc2ccc(F)c(Cl)c2)no1
Activity [1]: 137%

t1/2 [3]: < 5 min
SMILES: O=C(Nc1ncc(C2CCC2)s1)c1ccc(F)c(Cl)c1

SMILES: CC(C)(C)c1cc(C(=O)Nc2ccc(F)c(Cl)c2)no1
Activity [1]: 140%

SMILES: O=C(Nc1ccc(F)c(Cl)c1)c1cc(C2CCCCC2)on1
Activity [1]: inactive

SMILES: CC(C)c1cc(C(=O)Nc2nc3ccccc3n2C)no1
Activity [1]: 219%

t1/2 [2]: < 5 min
SMILES: CC(C)c1cc(C(=O)N2CCc3ccccc32)no1
Activity [1]: 164%

SMILES: O=C(Nc1ccc(F)c(Cl)c1)c1ccon1
Activity [1]: inactive

SMILES: CCc1cc(C(=O)Nc2ccc(F)c(Cl)c2)no1
Activity [1]: 165%

EC50 [10]: 8.3 µM
SMILES: COc1cc2c(c(OC)c1OC)C(c1cc(Br)ccc1F)CC(=O)N2 (stereo unspecified)
Activity [7]: inactive | Activity [8]: Active | Activity [9]: Active | Activity [11]: 186%

SMILES: CC(C)c1nc(NC(=O)c2ccc(F)c(Cl)c2)cs1
Activity [1]: 131%

t1/2 [2]: 8 min | solubility kinetic [12]: 59 µM (≈ 13.6 µg/mL) | t1/2 [3]: < 5 min
SMILES: CC(C)c1cc(C(=O)Nc2ccccc2)no1
Activity [1]: 190%

SMILES: CC(C)c1cc(C(=O)Nc2ccc(F)cc2)no1
Activity [1]: 182%

t1/2 [2]: < 5 min | solubility kinetic [12]: 77 µM (≈ 17.8 µg/mL) | t1/2 [3]: > 120 min | Cmax [15]: Bld | Cmax [16]: Bld | Cmax [17]: 2 to 3 ng/mL | Cmax [18]: 5 to 6 ng/mL | t1/2 [19]: > 120 min
SMILES: CC(C)c1cc(C(=O)Nc2ccccn2)no1
Activity [1]: 195% | Activity [13]: Dose-dependent effect | fold change (FC) [14]: 2 | Activity [20]: Dose-dependent effect | fold change (FC) [21]: 2

SMILES: CC(C)c1cc(C(=O)NC2Cc3ccccc3C2)no1
Activity [1]: inactive

SMILES: CC(C)c1cc(NC(=O)c2ccc(F)c(Cl)c2)on1
Activity [1]: 137%

SMILES: COc1cccc(NC(=O)c2cc(C(C)C)on2)c1
Activity [1]: 147%

SMILES: CC(C)c1cc(C(=O)Nc2nc3ccccc3s2)no1
Activity [1]: 124%

SMILES: CC(C)c1cc(C(=O)Nc2ccc(Cl)cc2)no1
Activity [1]: 168%

t1/2 [2]: 13 min | solubility kinetic [12]: 6 µM (≈ 1.7 µg/mL) | half-life [22]: ≤ 5 min
SMILES: CC(C)c1cc(C(=O)Nc2ccc(F)c(Cl)c2)no1
Activity [1]: 242% | Activity [7]: Active | Activity [23]: inactive | Activity [8]: Active | Activity [9]: inactive

SMILES: O=C(Nc1ccc(F)c(Cl)c1)c1cc(Cc2ccccc2)on1
Activity [1]: 116%

t1/2 [2]: 5 min
SMILES: CC(C)c1cc(C(=O)N(C)c2ccc(F)c(Cl)c2)no1
Activity [1]: inactive

SMILES: O=C(CCCCCCC(=O)Nc1ccccc1)NO
Activity [8]: Active | Activity [9]: Active

SMILES: Cc1cc(C(=O)Nc2ccc(F)c(Cl)c2)no1
Activity [1]: inactive

SMILES: CC(C)c1cc(C(=S)Nc2ccc(F)c(Cl)c2)no1
Activity [1]: 120%

SMILES: Cc1ccc(NC(=O)c2cc(C(C)C)on2)cc1
Activity [1]: 200%

SMILES: CC(C)Cc1cc(C(=O)Nc2ccc(F)c(Cl)c2)no1
Activity [1]: 180%

solubility kinetic [12]: 12 µM (≈ 3.24 µg/mL) | t1/2 [3]: < 5 min
SMILES: CC(C)c1cc(C(=O)Nc2nc3ccccc3[nH]2)no1
Activity [1]: 211%

t1/2 [2]: 9 min
SMILES: CC(C)c1cc(C(=O)Nc2ccccc2F)no1
Activity [1]: 175%

SMILES: Cc1cccc(NC(=O)c2cc(C(C)C)on2)c1
Activity [1]: 150%

SMILES: CCN(CC)CCCC(C)Nc1ccnc2cc(Cl)ccc12 (stereo unspecified)
Activity [24]: Active | Activity [25]: Active

SMILES: CC(C)c1cc(C(=O)Oc2ccc(F)c(Cl)c2)no1
Activity [1]: inactive

SMILES: CC(C)c1cc(C(=O)Nc2cccnc2)no1
Activity [1]: 94%

SMILES: CC(C)c1cc(C(=O)Nc2ncco2)no1
Activity [1]: inactive

solubility kinetic [12]: 49 µM (≈ 12.2 µg/mL) | t1/2 [3]: < 5 min
SMILES: CC(C)c1cc(C(=O)Nc2cccc(F)c2)no1
Activity [1]: 180%

SMILES: CC(C)c1cc(C(=O)Nc2ccncc2)no1
Activity [1]: inactive

SMILES: CC(C)c1cc(C(=O)Nc2nccs2)no1
Activity [1]: 166%
